Where “and” joins values, the source holds several entries; their conditions need not be identical. Equal entries are not always repeated.
Tested on: HEK-293T
Experiment: Multiplex assay against HEK293T;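 for Population Tubulin-Different-Phenotype (%): share of the cells with healthy nuclei that show this phenotype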
Format: toxicity, cell-based
Conditions: human
Method in brief: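 With compound added, live cells were imaged on a CQ1 microscope at 37°C and 5% CO2; staining with Hoechst33342, BioTracker Green Microtubule Cytoskeleton Dye, MitoTracker Red and Annexin V Alexa Fluor 680 had been done at seeding. The CellPathfinder machine-learning gating scheme split cells into Hoechst high-intensity objects or normal cells, normal cells into healthy, pyknosed or fragmented nuclei, and pyknosed cells into mitotic or apoptotic. The tubulin, mitochondrial-mass and membrane-permeability phenotypes are per cents of healthy-nucleus cells.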

[1] = 12 h, 1 µM, compound concentration 1 uM, replicate 1
[2] = 12 h, 1 µM, compound concentration 1 uM, replicate 2
[3] = 12 h, 10 µM, compound concentration 10 uM, replicate 1
[4] = 12 h, 10 µM, compound concentration 10 uM, replicate 2
[5] = 24 h, 1 µM, compound concentration 1 uM, replicate 1
[6] = 24 h, 1 µM, compound concentration 1 uM, replicate 2
[7] = 24 h, 10 µM, compound concentration 10 uM, replicate 1
[8] = 24 h, 10 µM, compound concentration 10 uM, replicate 2
[9] = 48 h, 1 µM, compound concentration 1 uM, replicate 1
[10] = 48 h, 1 µM, compound concentration 1 uM, replicate 2
[11] = 48 h, 10 µM, compound concentration 10 uM, replicate 1
[12] = 48 h, 10 µM, compound concentration 10 uM, replicate 2

## COc1ccc(-c2ccc3c(N4CCOCC4)nc(N4C[C@@H](C)O[C@@H](C)C4)nc3n2)cc1CO [Ku-0063794]
[1]
  Population Apoptotic (%): 17%
  Population Fragmented Nuclei (%): 21%
  Population Healthy Nuclei (%): 63%
  Population Hoechst High Intensity Objects (%): 20%
  Population Membrane Permeable-Phenotype (%): 6%
  Population Mitochondria Different-Phenotype (%): 3%
  Population Mitotic Cells (%): 82%
  Population Normal (%): 79%
  Population Pyknosed Nuclei (%): 14%
  Population Tubulin-Different-Phenotype (%): 3%
  Total Cell Count: 492
[2]
  Population Apoptotic (%): 8%
  Population Fragmented Nuclei (%): 12%
  Population Healthy Nuclei (%): 82%
  Population Hoechst High Intensity Objects (%): 2%
  Population Membrane Permeable-Phenotype (%): 1%
  Population Mitochondria Different-Phenotype (%): 4%
  Population Mitotic Cells (%): 91%
  Population Normal (%): 97%
  Population Pyknosed Nuclei (%): 4%
  Population Tubulin-Different-Phenotype (%): 5%
  Total Cell Count: 1701
[3]
  Population Apoptotic (%): 41%
  Population Fragmented Nuclei (%): 31%
  Population Healthy Nuclei (%): 63%
  Population Hoechst High Intensity Objects (%): 52%
  Population Membrane Permeable-Phenotype (%): 11%
  Population Mitochondria Different-Phenotype (%): 10%
  Population Mitotic Cells (%): 58%
  Population Normal (%): 47%
  Population Pyknosed Nuclei (%): 4%
  Population Tubulin-Different-Phenotype (%): 12%
  Total Cell Count: 726
[4]
  Population Apoptotic (%): 40%
  Population Fragmented Nuclei (%): 11%
  Population Healthy Nuclei (%): 87%
  Population Hoechst High Intensity Objects (%): 27%
  Population Membrane Permeable-Phenotype (%): 4%
  Population Mitochondria Different-Phenotype (%): 15%
  Population Mitotic Cells (%): 60%
  Population Normal (%): 72%
  Population Pyknosed Nuclei (%): 1%
  Population Tubulin-Different-Phenotype (%): 17%
  Total Cell Count: 1160
[5]
  Population Apoptotic (%): 19%
  Population Fragmented Nuclei (%): 19%
  Population Healthy Nuclei (%): 71%
  Population Hoechst High Intensity Objects (%): 11%
  Population Membrane Permeable-Phenotype (%): 8%
  Population Mitochondria Different-Phenotype (%): 2%
  Population Mitotic Cells (%): 80%
  Population Normal (%): 88%
  Population Pyknosed Nuclei (%): 8%
  Population Tubulin-Different-Phenotype (%): 7%
  Total Cell Count: 554
[6]
  Population Apoptotic (%): 12%
  Population Fragmented Nuclei (%): 33%
  Population Healthy Nuclei (%): 64%
  Population Hoechst High Intensity Objects (%): 4%
  Population Membrane Permeable-Phenotype (%): 5%
  Population Mitochondria Different-Phenotype (%): 0%
  Population Mitotic Cells (%): 87%
  Population Normal (%): 95%
  Population Pyknosed Nuclei (%): 1%
  Population Tubulin-Different-Phenotype (%): 6%
  Total Cell Count: 2828
[7]
  Population Apoptotic (%): 27%
  Population Fragmented Nuclei (%): 31%
  Population Healthy Nuclei (%): 65%
  Population Hoechst High Intensity Objects (%): 52%
  Population Membrane Permeable-Phenotype (%): 11%
  Population Mitochondria Different-Phenotype (%): 9%
  Population Mitotic Cells (%): 72%
  Population Normal (%): 47%
  Population Pyknosed Nuclei (%): 3%
  Population Tubulin-Different-Phenotype (%): 17%
  Total Cell Count: 759
[8]
  Population Apoptotic (%): 12%
  Population Fragmented Nuclei (%): 26%
  Population Healthy Nuclei (%): 71%
  Population Hoechst High Intensity Objects (%): 24%
  Population Membrane Permeable-Phenotype (%): 9%
  Population Mitochondria Different-Phenotype (%): 4%
  Population Mitotic Cells (%): 88%
  Population Normal (%): 75%
  Population Pyknosed Nuclei (%): 2%
  Population Tubulin-Different-Phenotype (%): 32%
  Total Cell Count: 1535

## CN(C)C(=O)C(CCN1CCC(O)(c2ccc(Cl)cc2)CC1)(c1ccccc1)c1ccccc1.Cl [LOPERAMIDE HYDROCHLORIDE]
[1]
  Population Apoptotic (%): 70%
  Population Fragmented Nuclei (%): 10%
  Population Healthy Nuclei (%): 37%
  Population Hoechst High Intensity Objects (%): 16%
  Population Membrane Permeable-Phenotype (%): 2%
  Population Mitochondria Different-Phenotype (%): 92%
  Population Mitotic Cells (%): 29%
  Population Normal (%): 83%
  Population Pyknosed Nuclei (%): 51%
  Population Tubulin-Different-Phenotype (%): 83%
  Total Cell Count: 254
[2]
  Population Apoptotic (%): 56%
  Population Fragmented Nuclei (%): 4%
  Population Healthy Nuclei (%): 30%
  Population Hoechst High Intensity Objects (%): 0%
  Population Membrane Permeable-Phenotype (%): 6%
  Population Mitochondria Different-Phenotype (%): 95%
  Population Mitotic Cells (%): 43%
  Population Normal (%): 99%
  Population Pyknosed Nuclei (%): 65%
  Population Tubulin-Different-Phenotype (%): 85%
  Total Cell Count: 208
[3]
  Population Apoptotic (%): 91%
  Population Fragmented Nuclei (%): 10%
  Population Healthy Nuclei (%): 7%
  Population Hoechst High Intensity Objects (%): 20%
  Population Membrane Permeable-Phenotype (%): 0%
  Population Mitochondria Different-Phenotype (%): 100%
  Population Mitotic Cells (%): 8%
  Population Normal (%): 79%
  Population Pyknosed Nuclei (%): 82%
  Population Tubulin-Different-Phenotype (%): 86%
  Total Cell Count: 258
[4]
  Population Apoptotic (%): 98%
  Population Fragmented Nuclei (%): 6%
  Population Hoechst High Intensity Objects (%): 15%
  Population Mitotic Cells (%): 1%
  Population Normal (%): 84%
  Population Pyknosed Nuclei (%): 86%
  Population Tubulin-Different-Phenotype (%): 70%
  Total Cell Count: 158
[5]
  Population Apoptotic (%): 73%
  Population Fragmented Nuclei (%): 11%
  Population Healthy Nuclei (%): 35%
  Population Hoechst High Intensity Objects (%): 16%
  Population Membrane Permeable-Phenotype (%): 1%
  Population Mitochondria Different-Phenotype (%): 90%
  Population Mitotic Cells (%): 26%
  Population Normal (%): 83%
  Population Pyknosed Nuclei (%): 53%
  Population Tubulin-Different-Phenotype (%): 80%
  Total Cell Count: 259
[6]
  Population Apoptotic (%): 65%
  Population Fragmented Nuclei (%): 3%
  Population Healthy Nuclei (%): 48%
  Population Hoechst High Intensity Objects (%): 0%
  Population Membrane Permeable-Phenotype (%): 3%
  Population Mitochondria Different-Phenotype (%): 94%
  Population Mitotic Cells (%): 34%
  Population Normal (%): 99%
  Population Pyknosed Nuclei (%): 47%
  Population Tubulin-Different-Phenotype (%): 89%
  Total Cell Count: 242
[7]
  Population Apoptotic (%): 88%
  Population Fragmented Nuclei (%): 16%
  Population Healthy Nuclei (%): 8%
  Population Hoechst High Intensity Objects (%): 23%
  Population Membrane Permeable-Phenotype (%): 0%
  Population Mitochondria Different-Phenotype (%): 100%
  Population Mitotic Cells (%): 11%
  Population Normal (%): 76%
  Population Pyknosed Nuclei (%): 75%
  Population Tubulin-Different-Phenotype (%): 73%
  Total Cell Count: 297
[8]
  Population Apoptotic (%): 96%
  Population Fragmented Nuclei (%): 7%
  Population Hoechst High Intensity Objects (%): 12%
  Population Mitochondria Different-Phenotype (%): 91%
  Population Mitotic Cells (%): 3%
  Population Normal (%): 87%
  Population Pyknosed Nuclei (%): 84%
  Population Tubulin-Different-Phenotype (%): 75%
  Total Cell Count: 162
[9]
  Population Apoptotic (%): 75%
  Population Fragmented Nuclei (%): 16%
  Population Healthy Nuclei (%): 45%
  Population Hoechst High Intensity Objects (%): 16%
  Population Membrane Permeable-Phenotype (%): 0%
  Population Mitochondria Different-Phenotype (%): 86%
  Population Mitotic Cells (%): 24%
  Population Normal (%): 83%
  Population Pyknosed Nuclei (%): 37%
  Population Tubulin-Different-Phenotype (%): 80%
  Total Cell Count: 322
[10]
  Population Apoptotic (%): 71%
  Population Fragmented Nuclei (%): 6%
  Population Healthy Nuclei (%): 69%
  Population Hoechst High Intensity Objects (%): 3%
  Population Membrane Permeable-Phenotype (%): 1%
  Population Mitochondria Different-Phenotype (%): 83%
  Population Mitotic Cells (%): 28%
  Population Normal (%): 96%
  Population Pyknosed Nuclei (%): 23%
  Population Tubulin-Different-Phenotype (%): 89%
  Total Cell Count: 305
[11]
  Population Apoptotic (%): 85%
  Population Fragmented Nuclei (%): 25%
  Population Healthy Nuclei (%): 0%
  Population Hoechst High Intensity Objects (%): 24%
  Population Membrane Permeable-Phenotype (%): 0%
  Population Mitochondria Different-Phenotype (%): 100%
  Population Mitotic Cells (%): 14%
  Population Normal (%): 75%
  Population Pyknosed Nuclei (%): 73%
  Population Tubulin-Different-Phenotype (%): 0%
  Total Cell Count: 315
[12]
  Population Apoptotic (%): 98%
  Population Fragmented Nuclei (%): 9%
  Population Healthy Nuclei (%): 7%
  Population Hoechst High Intensity Objects (%): 19%
  Population Mitochondria Different-Phenotype (%): 90%
  Population Mitotic Cells (%): 1%
  Population Normal (%): 80%
  Population Pyknosed Nuclei (%): 82%
  Population Tubulin-Different-Phenotype (%): 72%
  Total Cell Count: 181

## C[C@H]1Oc2cc(cnc2N)-c2c(nn(C)c2C#N)CN(C)C(=O)c2ccc(F)cc21 [LORLATINIB]
[1]
  Population Apoptotic (%): 21% and 18%
  Population Fragmented Nuclei (%): 16% and 9%
  Population Healthy Nuclei (%): 66% and 76%
  Population Hoechst High Intensity Objects (%): 11% and 7%
  Population Membrane Permeable-Phenotype (%): 7% and 4%
  Population Mitochondria Different-Phenotype (%): 3% and 5%
  Population Mitotic Cells (%): 78% and 81%
  Population Normal (%): 88% and 92%
  Population Pyknosed Nuclei (%): 17% and 14%
  Population Tubulin-Different-Phenotype (%): 2% and 3%
  Total Cell Count: 529 and 617
[2]
  Population Apoptotic (%): 5% and 14%
  Population Fragmented Nuclei (%): 6% and 7%
  Population Healthy Nuclei (%): 87%
  Population Hoechst High Intensity Objects (%): 2%
  Population Membrane Permeable-Phenotype (%): 3% and 1%
  Population Mitochondria Different-Phenotype (%): 7% and 6%
  Population Mitotic Cells (%): 94% and 85%
  Population Normal (%): 97%
  Population Pyknosed Nuclei (%): 6% and 5%
  Population Tubulin-Different-Phenotype (%): 9%
  Total Cell Count: 1515 and 1456
[5]
  Population Apoptotic (%): 18% and 15%
  Population Fragmented Nuclei (%): 12% and 7%
  Population Healthy Nuclei (%): 75% and 82%
  Population Hoechst High Intensity Objects (%): 3% and 4%
  Population Membrane Permeable-Phenotype (%): 10% and 9%
  Population Mitochondria Different-Phenotype (%): 2% and 5%
  Population Mitotic Cells (%): 81% and 84%
  Population Normal (%): 96% and 95%
  Population Pyknosed Nuclei (%): 12% and 9%
  Population Tubulin-Different-Phenotype (%): 5% and 4%
  Total Cell Count: 614 and 730
[6]
  Population Apoptotic (%): 3% and 7%
  Population Fragmented Nuclei (%): 14% and 18%
  Population Healthy Nuclei (%): 80% and 78%
  Population Membrane Permeable-Phenotype (%): 8% and 3%
  Population Mitochondria Different-Phenotype (%): 1%
  Population Mitotic Cells (%): 96% and 92%
  Population Pyknosed Nuclei (%): 4% and 3%
  Population Tubulin-Different-Phenotype (%): 9% and 3%
  Total Cell Count: 2424 and 2417

Reference: ChEMBL document CHEMBL4689842, “EUbOPEN Chemogenomics Library wave 1” (2021)
